Screening data (PubChem BioAssay)
Compounds with a hit are over-represented: about 29% of the library has one in this group of screens.
CYP2C19 act – human CYP2C19 activators, primary screen, biochemical, luminescence; recombinant CYP2C19, luciferin-H EGE luminescence; hits give high values; 0 = fully inhibited enzyme, 1 = untreated enzyme; activation factor at 5 µM; 96,000 tested, under 10 active; AID 1025, 2008;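 active = activation factor of at least 2 at 5 µM in the primary screen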;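 also: 0 = wells with 2.5 mM tranylcypromine and 1 = vehicle-only wells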
E coli WT exp – growth inhibitors of wild-type E. coli, primary screen, strain BW25113, expanded library, OD600. OD600 absorbance. growth inhibition, % at 100 µM. 98,000 tested, 0.15% active. AID 710, 2007;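 active = growth inhibition above about 50% at one test dose, limit read from the data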;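 also: growth measured after 20 h incubation at 37 °C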
CYP2C9 inhib – blockers of cytochrome P450 2C9 activity – biochemical, luminescence, ADME assay, primary screen | CYP2C9 Supersomes, luciferin-H conversion | 96,000 tested, 20% active | P11712 | inhibition, % at 5 µM;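 active = blocking of liver enzyme CYP2C9 beyond about 50% at 5 µM, limit read from the data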
Target sequence (P11712 whole entry, looked up): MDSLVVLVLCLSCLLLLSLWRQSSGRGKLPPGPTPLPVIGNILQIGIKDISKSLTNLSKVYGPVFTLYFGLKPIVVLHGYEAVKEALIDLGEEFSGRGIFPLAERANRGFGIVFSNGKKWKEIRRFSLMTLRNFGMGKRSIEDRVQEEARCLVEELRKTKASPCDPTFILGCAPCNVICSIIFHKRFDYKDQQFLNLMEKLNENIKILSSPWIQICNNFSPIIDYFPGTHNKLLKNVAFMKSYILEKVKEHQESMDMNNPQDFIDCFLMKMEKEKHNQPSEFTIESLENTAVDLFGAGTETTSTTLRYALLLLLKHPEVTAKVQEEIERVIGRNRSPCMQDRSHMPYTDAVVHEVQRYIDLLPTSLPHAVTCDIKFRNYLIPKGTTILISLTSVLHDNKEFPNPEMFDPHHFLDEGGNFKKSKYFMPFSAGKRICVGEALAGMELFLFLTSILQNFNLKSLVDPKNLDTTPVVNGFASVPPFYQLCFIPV
CYP2C19 inhib – blockers of cytochrome P450 2C19 activity – biochemical, luminescence, ADME assay, primary screen; P33261; CYP2C19 Supersomes, luciferin-H EGE luminescence, 30 min; inhibition, % at 5 µM; 96,000 tested, 21% active; AID 778, 2007;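 active = CYP2C19 inhibition above a set limit at 5 µM in the primary screen, cut at about 50% in these data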;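 also: plate controls were negative control wells for no effect and 2.5 mM tranylcypromine positive control for full effect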
CYP2C9 act – human CYP2C9 activators, primary screen, biochemical, luminescence | recombinant CYP2C9, luciferin-H conversion; hits give high values; factor 1 = untreated enzyme, 0 = blocked | activation factor at 5 µM | 96,000 tested, 1.4% active | AID 1024, 2008;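 active = activation factor of 2 or more for CYP2C9 at a 5 µM dose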;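 also: 0 = sulfaphenazole-blocked wells and 1 = vehicle-only wells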
tolC growth inh – growth inhibitors of E. coli tolC mutant, primary screen, strain BW25113 ΔtolC::kan, 384-well. OD615. growth inhibition, % at 10 µM (by protocol). 65,000 tested, 2.2% active. AID 573, 2007;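 active = growth inhibition at or above a cutoff equal to the mean over every tested compound plus 3 SD, cut at about 60% in these data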;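 also: growth measured after 20 h incubation at 37 °C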
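System: E. coli ΔtolC::kan strain BW25113; Buffer or medium: LB broth supplemented with 50 µg/mL kanamycin; Compound: 10 µM final, single dose; Incubation: bacterial growth with compound for 20 h at 37 °C; Signal: A615 absorbance measurement; Evaluation: growth inhibition in percent.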
* hit, by the source's call; / = no result given.

SMILES | CYP2C19 act | E coli WT exp | CYP2C9 inhib | CYP2C19 inhib | CYP2C9 act | tolC growth inh
CC(C)C(=O)Nc1ccc(Nc2ccccc2)cc1 | 0.5 | 0.0 | 55.2* | 54.6* | 0.4 | -10.5
Cc1ccc(NC2=CC(=O)OC(C)C2)cc1 (stereo unspecified) | 1.1 | 8.0 | -8.8 | -8.0 | 1.1 | /
COc1ccc(CCNC(=O)CCSc2nc(-c3ccco3)cc(C(F)(F)F)n2)cc1 | 1 | -12.0 | 5.4 | 0.9 | 0.9 | 8.5
COc1ccc2c(=O)c(-c3cnn(-c4ccccc4)c3)c(C)oc2c1 | 0.8 | 6.0 | 29.0 | 23.9 | 0.7 | /
COc1ccc(NC(=S)NC(NC(=O)C(C)C)C(Cl)(Cl)Cl)c([N+](=O)[O-])c1 (stereo unspecified) | 1.1 | -10.0 | 9.1 | -9.0 | 0.9 | /
Cc1ccc(NC(=O)CSC2=C(C#N)C(c3ccco3)CC(=O)N2)cc1 (stereo unspecified) | 0.2 | -1.0 | 49.9 | 81.4* | 0.5 | /
CCOC(=O)Cc1csc(NC(=O)c2sc3nc4c(C)cc(C)cc4cc3c2N)n1 | 0.7 | -12.0 | 58.8* | 28.2 | 0.4 | /
CCOC(=O)C(NC(=O)c1ccc(OC)cc1)(Nc1cc(C)on1)C(F)(F)F (stereo unspecified) | 0.8 | 1.0 | 29.7 | 17.8 | 0.7 | -5.2
C=CCNC(=O)/C(=C\C=C\c1ccccc1)NC(=O)c1ccc(OCCCC)cc1 | 0.8 | -15.0 | 36.0 | 18.0 | 0.6 | /
C[C@@]12CC(=O)NC1N(C(=O)c1cccc(C(F)(F)F)c1)C(c1ccccc1OC(=O)c1cccc(C(F)(F)F)c1)C2 (stereo partly specified) | 0.5 | -1.0 | 94.5* | 47.9 | 0.1 | /
CC(=O)Nc1ccc(NC(=O)C/C(C)=N/NC(=O)C(=O)N2CCCC2)cc1 | 1 | 2.0 | 6.1 | -1.4 | 0.9 | /
COC(=O)c1c(NC(=O)c2ccco2)sc2c1CCC2 | 0.8 | -11.0 | 40.5 | 23.0 | 0.6 | /
COC(=O)[C@H](CCSC)NC(=O)NCc1ccc(S(N)(=O)=O)cc1 | 1 | -1.0 | 10.3 | 2.6 | 0.9 | -20.7
O=C(Nc1cccc(-c2cn3ccccc3n2)c1)C1CC1 | 0.9 | 11.0 | 14.6 | 7.2 | 0.9 | /
CC1(C(=O)NC23CC4CC(CC(C4)C2)C3)CC1(Cl)Cl (stereo unspecified) | 0.8 | -6.0 | 12.6 | 19.4 | 0.9 | /
Cc1cc(C)c(S(C)(=O)=O)c(Oc2ccc(C(C)(C)C)cc2)n1 | 0.6 | 5.0 | 85.6* | 35.3 | 0.1 | /
COc1ccc(NC(=O)N2CCC(c3ccccc3)C2)c(OC)c1 (stereo unspecified) | 0.1 | -10.0 | -109.1 | 85.2* | 2.1* | 5.0
CC(C)(C)c1ccc(C(=O)N/N=C/c2cccc(Cl)c2)cc1 | 0.2 | -15.0 | 35.9 | 76.1* | 0.6 | /
O=C(Nc1ccccc1C(=O)O)c1ccc(Br)o1 | 1 | -8.0 | 42.9 | -1.9 | 0.6 | /
Cc1sc(NC(=O)c2ccco2)c(C(c2ccncc2)N2CCOCC2)c1C (stereo unspecified) | 0.3 | 0.0 | 81.1* | 67.2* | 0.2 | 9.7
Cc1cc(C(=O)NCc2cccs2)n(-c2ccccc2)n1 | 0.5 | 0.0 | 59.3* | 48.5 | 0.4 | -8.6
CC(=O)Nc1ccc(S(=O)(=O)c2c(N)n(CCN3CCOCC3)c3nc4ccccc4nc23)cc1 | 1.1 | 6.0 | 22.9 | -6.8 | 0.8 | 9.5
COc1cc(NC(=S)NN2CCN(C)CC2)cc(OC)c1 | 1 | -2.0 | 9.9 | 2.8 | 0.9 | /
O=C(Cn1cc2c(n1)CCCC2)N1CCc2ccccc21 | 0.9 | 6.0 | 27.4 | 9.5 | 0.7 | -5.4
Cc1ccc(S(=O)(=O)NC(CC(=O)NCC2CCCO2)c2ccco2)cc1 (stereo unspecified) | 1 | -6.0 | -7.6 | 0.0 | 1.1 | -13.7
Cc1oc2cc(O)ccc2c(=O)c1Oc1ccc2ccccc2c1 | 0.8 | 2.0 | -98.0 | 17.8 | 2* | /
